Measured values reported in ChEMBL document CHEMBL3808278, “Design, Synthesis, and Biological Evaluation of Imidazo[1,5-a]quinoline as Highly Potent Ligands of Central Benzodiazepine Receptors” (J Med Chem, 2016).
Activity calls are given as the source filed them. The rule behind the calls is not given here.

species on record: Bos taurus; assay: Selectivity ratio, ratio of Ki for central-type benzodiazepine receptor in bovine cortical membrane to Ki for central-type benzodiazepine receptor in bovine cortical membrane in presence of 50 uM of GABA; format: cell membranes; conditions: not given

Compound | Ratio Ki
CCOC(=O)Cc1c(-c2ccccc2)c2ccccc2n2cnc(C(=O)OCC)c12 | 0.72
CCOC(=O)c1ncn2c1cc(C(=O)N1CCN(C)CC1)c1ccccc12 | 1
CCCCN(C)C(=O)c1cc2c(C(=O)OCC)ncn2c2ccccc12 | 0.76
CCCc1c(C(=O)N(CC)CC)c2ccccc2n2cnc(C(=O)OC(C)(C)C)c12 | 1.1
CCOC(=O)c1ncn2c1c(C)c(C(=O)N(C)Cc1ccccc1)c1ccccc12 | 1.1
CCCc1c(C(=O)N(CC)CC)c2ccccc2n2cnc(C(=O)OCC)c12 | 0.9
CCCN(CCC)C(=O)c1c(CC)c2c(C(=O)OC(C)(C)C)ncn2c2ccccc12 | 1.4
CCCN(CCC)C(=O)c1cc2c(C(=O)OC(C)(C)C)ncn2c2ccccc12 | 1.1
CCOC(=O)c1ncn2c1cc(C(=O)N(C)Cc1ccccc1)c1cc(F)ccc12 | 0.8
CCCN(CCC)C(=O)c1c(CC)c2c(C(=O)OCC)ncn2c2ccccc12 | 1.5
CCOC(=O)c1ncn2c1CN(C)C(=O)c1cc(F)ccc1-2 [FLUMAZENIL] | 1.03
CN(C)C(=O)c1ncn2c1cc(-c1ccccc1)c1ccccc12 | 1.44
CCOC(=O)c1ncn2c1c(C(=O)OCC)c(-c1ccccc1)c1ccccc12 | 0.66
CN(C)C(=O)c1cc2c(C(=O)OC(C)(C)C)ncn2c2ccccc12 | 1.6
CCOC(=O)c1ncn2c1cc(C(=O)N(C)Cc1ccccc1)c1ccccc12 | 0.52
CCCN(CCC)C(=O)c1cc2c(C(=O)OCC)ncn2c2ccccc12 | 1
CN(Cc1ccccc1)C(=O)c1ncn2c1cc(-c1ccccc1)c1ccccc12 | 0.92
CCOC(=O)c1ncn2c1c1c(c3ccccc32)CCC1 | 1.3
Cc1c(-c2ccccc2)c2ccccc2n2cnc(C(=O)OC(C)(C)C)c12 | 1

species on record: Rattus norvegicus; assay: Partial agonist activity at central-type benzodiazepine receptor in Sprague-Dawley rat cerebrocortical synaptoneurosomes assessed as increase in 36Cl- influx after 10 secs by liquid-phase scintillation beta-counting method; conditions: not given

Compound | Activity
CCCN(CCC)C(=O)c1c(CC)c2c(C(=O)OC(C)(C)C)ncn2c2ccccc12 | Active
CCCN(CCC)C(=O)c1c(CC)c2c(C(=O)OCC)ncn2c2ccccc12 | Active
CN(C)C(=O)c1ncn2c1cc(-c1ccccc1)c1ccccc12 | Active
CN(C)C(=O)c1cc2c(C(=O)OC(C)(C)C)ncn2c2ccccc12 | Active

system: Brain; assay: Neuroprotective activity against oxygen-glucose deprivation and reoxygenation-induced injury in Sprague-Dawley rat brain cortical slices assessed as maximum recovery in LDH release at 5 uM treated during 90 mins of reperfusion phase measured after 90 mins by spetrophotometric method; format: functional; conditions: not given
Outline: (§1)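 Rat brain cortical slices in ACSF underwent 30 min oxygen/glucose deprivation, then 90 min reoxygenated ACSF (reperfusion). Controls were kept 120 min in ACSF. Compounds (0.1–100 µM) were added only during reperfusion, and LDH release was measured. Data are means ± SEM of at least 4 experiments, analysed by ANOVA with Dunnett post test. The effective concentration is that giving the largest reduction, and recovery is the % reversion at that concentration.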

Compound | Activity
CCCN(CCC)C(=O)c1c(CC)c2c(C(=O)OC(C)(C)C)ncn2c2ccccc12 | 44.4%

system: Mus musculus; assay: Antiamnestic activity in mouse assessed as prevention of scopalamine-induced amnesia at 10 mg/kg, po administered 30 mins before test by passive avoidance test; format: functional, organism-based; conditions: not given
Outline: (§2)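 Passive avoidance in mice: compounds were given per os 30 min before the test, and scopolamine 1.5 mg kg-1 i.p. immediately after the punishment. Read-out was time recorded during the retention session. Values are mean ± SEM of at least 10 mice, compared with vehicle-treated animals.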

Compound | Activity
CCCCN(C)C(=O)c1cc2c(C(=O)OCC)ncn2c2ccccc12 | Active
CCCN(CCC)C(=O)c1c(CC)c2c(C(=O)OC(C)(C)C)ncn2c2ccccc12 | Active
CCCN(CCC)C(=O)c1c(CC)c2c(C(=O)OCC)ncn2c2ccccc12 | Active

system: Brain; assay: Neuroprotective activity against oxygen-glucose deprivation and reoxygenation-induced injury in Sprague-Dawley rat brain cortical slices assessed as maximum recovery in LDH release at 50 uM treated during 90 mins of reperfusion phase measured after 90 mins by spetrophotometric method; format: functional; conditions: not given; outline: as §1

Compound | Activity
CCCN(CCC)C(=O)c1c(CC)c2c(C(=O)OCC)ncn2c2ccccc12 | 44.3%

species on record: Rattus norvegicus; assay: Inverse agonist activity at central-type benzodiazepine receptor in Sprague-Dawley rat cerebrocortical synaptoneurosomes assessed as decrease in 36Cl- flow after 10 secs by liquid-phase scintillation beta-counting method; conditions: not given

Compound | Activity
CCOC(=O)Cc1c(-c2ccccc2)c2ccccc2n2cnc(C(=O)OCC)c12 | Active
CCCCN(C)C(=O)c1cc2c(C(=O)OCC)ncn2c2ccccc12 | Active
CCOC(=O)c1ncn2c1cc(C(=O)N(C)Cc1ccccc1)c1cc(F)ccc12 | Active
CCOC(=O)c1ncn2c1c(C(=O)OCC)c(-c1ccccc1)c1ccccc12 | Active
CCOC(=O)c1ncn2c1cc(C(=O)N(C)Cc1ccccc1)c1ccccc12 | Active

species on record: Rattus norvegicus; assay: Partial inverse agonist activity at central-type benzodiazepine receptor in Sprague-Dawley rat cerebrocortical synaptoneurosomes assessed as decrease in 36Cl- flow after 10 secs by liquid-phase scintillation beta-counting method; conditions: not given

Compound | Activity
CCOC(=O)c1ncn2c1CN(C)C(=O)c1cc(F)ccc1-2 [FLUMAZENIL] | Active

species on record: Rattus norvegicus; assay: Antagonist activity at central-type benzodiazepine receptor in Sprague-Dawley rat cerebrocortical synaptoneurosomes assessed as decrease in 36Cl- flow after 10 secs by liquid-phase scintillation beta-counting method; conditions: not given

Compound | Antagonist activity
CCOC(=O)c1ncn2c1cc(C(=O)N1CCN(C)CC1)c1ccccc12 | Active
CCOC(=O)c1ncn2c1c(C)c(C(=O)N(C)Cc1ccccc1)c1ccccc12 | Active
CCCN(CCC)C(=O)c1cc2c(C(=O)OC(C)(C)C)ncn2c2ccccc12 | Active
CCCN(CCC)C(=O)c1cc2c(C(=O)OCC)ncn2c2ccccc12 | Active
CN(Cc1ccccc1)C(=O)c1ncn2c1cc(-c1ccccc1)c1ccccc12 | Active
Cc1c(-c2ccccc2)c2ccccc2n2cnc(C(=O)OC(C)(C)C)c12 | Active

species on record: Mus musculus; assay: Myorelaxant effect in mouse assessed as effect on motor coordination after 30 mins by rotarad test; format: organism-based; conditions: in vivo, 0.5 h
Outline: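 Rota-rod test of motor coordination in mice, with compounds given per os 30 min before testing. Values are mean ± SEM of at least 10 mice.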

Compound | Activity
CCCCN(C)C(=O)c1cc2c(C(=O)OCC)ncn2c2ccccc12 | Non-toxic
CCCN(CCC)C(=O)c1c(CC)c2c(C(=O)OC(C)(C)C)ncn2c2ccccc12 | Non-toxic
CCCN(CCC)C(=O)c1c(CC)c2c(C(=O)OCC)ncn2c2ccccc12 | Non-toxic

species on record: Homo sapiens; assay: Selectivity ratio, ratio of Ki for central-type benzodiazepine receptor in human cortical membrane to Ki for central-type benzodiazepine receptor in human cortical membrane in presence of 50 uM of GABA; format: cell membranes; conditions: not given

Compound | Ratio Ki
CCOC(=O)c1ncn2c1CN(C)C(=O)c1cc(F)ccc1-2 [FLUMAZENIL] | 1.02

target: not listed separately; assay: Displacement of [3H]-flumazenil from central-type benzodiazepine receptor in human cortical membrane after 90 mins by liquid-phase scintillation beta-counting method; format: cell membranes; conditions: not given
Outline: (§3)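 Competition binding against radiolabelled antagonist [3H]flumazenil in cortical membranes (bovine; human where listed); Ki reported as mean ± SEM of three independent determinations.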

Compound | Ki
CCOC(=O)c1ncn2c1CN(C)C(=O)c1cc(F)ccc1-2 [FLUMAZENIL] | 2 nM

system: Mus musculus; assay: Anxiolytic activity in mouse assessed as time spent in light box at 10 mg/kg, po administered 30 mins before test by light-dark box test; format: functional; conditions: not given
Outline: (§4)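 Light-dark box in mice measured time in the light compartment. Compounds were given per os 30 min before testing, and diazepam 1 mg kg-1 subcutaneously as reference. Values are mean ± SEM of at least 10 mice, compared with vehicle-treated animals.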

Compound | Time
CCCN(CCC)C(=O)c1c(CC)c2c(C(=O)OC(C)(C)C)ncn2c2ccccc12 | 172.5 s

system: Mus musculus; assay: Neurotoxicity in mouse assessed as effect on neurological and muscular abilities at 10 mg/kg, po after 30 mins by Hole-Board test; format: toxicity, organism-based; conditions: in vivo, 0.5 h
Outline: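 Hole-board test 30 min after oral dosing at 10 mg kg-1 counted movements (motor activity) and head inspections (exploratory activity). Values are mean ± SEM of at least 10 mice, compared with vehicle controls.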

Compound | Activity
CCCCN(C)C(=O)c1cc2c(C(=O)OCC)ncn2c2ccccc12 | Non-toxic
CCCN(CCC)C(=O)c1c(CC)c2c(C(=O)OC(C)(C)C)ncn2c2ccccc12 | Non-toxic
CCCN(CCC)C(=O)c1c(CC)c2c(C(=O)OCC)ncn2c2ccccc12 | Non-toxic

system: Mus musculus; assay: Anxiolytic activity against mouse assessed as increase in time spent in light box at 10 mg/kg, po administered 30 mins before test by light-dark box test; format: functional, organism-based; conditions: not given; outline: as §4

Compound | Activity
CCCCN(C)C(=O)c1cc2c(C(=O)OCC)ncn2c2ccccc12 | Active
CCCN(CCC)C(=O)c1c(CC)c2c(C(=O)OCC)ncn2c2ccccc12 | Active

system: Mus musculus; assay: Antiamnestic activity in scopolamine induced mouse amnesia model assessed as time spent in light box at 1 mg/kg, po administered 30 mins before test by passive avoidance test; format: functional, organism-based; conditions: not given; outline: as §2

Compound | Activity
CCCN(CCC)C(=O)c1c(CC)c2c(C(=O)OC(C)(C)C)ncn2c2ccccc12 | Active

target: not listed separately; assay: Displacement of [3H]-flumazenil from central-type benzodiazepine receptor in bovine cortical membrane after 90 mins by liquid-phase scintillation beta-counting method; format: cell membranes, Bos taurus; conditions: not given; outline: as §3

Compound | Ki
CCOC(=O)Cc1c(-c2ccccc2)c2ccccc2n2cnc(C(=O)OCC)c12 | 3.8 nM
CCOC(=O)c1ncn2c1cc(C(=O)N1CCN(C)CC1)c1ccccc12 | 55 nM
CCCCN(C)C(=O)c1cc2c(C(=O)OCC)ncn2c2ccccc12 | 1.9 nM
CCCc1c(C(=O)N(CC)CC)c2ccccc2n2cnc(C(=O)OC(C)(C)C)c12 | 2870 nM
CCOC(=O)c1ncn2c1c(C)c(C(=O)N(C)Cc1ccccc1)c1ccccc12 | 6.5 nM
CCCc1c(C(=O)N(CC)CC)c2ccccc2n2cnc(C(=O)OCC)c12 | 169 nM
CCCN(CCC)C(=O)c1c(CC)c2c(C(=O)OC(C)(C)C)ncn2c2ccccc12 | 5.6 nM
CCCN(CCC)C(=O)c1cc2c(C(=O)OC(C)(C)C)ncn2c2ccccc12 | 1.2 nM
CCOC(=O)c1ncn2c1cc(C(=O)N(C)Cc1ccccc1)c1cc(F)ccc12 | 5.7 nM
CCCN(CCC)C(=O)c1c(CC)c2c(C(=O)OCC)ncn2c2ccccc12 | 2.5 nM
CCOC(=O)c1ncn2c1CN(C)C(=O)c1cc(F)ccc1-2 [FLUMAZENIL] | 1.9 nM
CN(C)C(=O)c1ncn2c1cc(-c1ccccc1)c1ccccc12 | 3520 nM
CCOC(=O)c1ncn2c1c(C(=O)OCC)c(-c1ccccc1)c1ccccc12 | 2190 nM
CN(C)C(=O)c1cc2c(C(=O)OC(C)(C)C)ncn2c2ccccc12 | 11 nM
CCOC(=O)c1ncn2c1cc(C(=O)N(C)Cc1ccccc1)c1ccccc12 | 20 nM
CCCN(CCC)C(=O)c1cc2c(C(=O)OCC)ncn2c2ccccc12 | 0.91 nM
CN(Cc1ccccc1)C(=O)c1ncn2c1cc(-c1ccccc1)c1ccccc12 | 449 nM
CCOC(=O)c1ncn2c1c1c(c3ccccc32)CCC1 | 18 nM
Cc1c(-c2ccccc2)c2ccccc2n2cnc(C(=O)OC(C)(C)C)c12 | 10 nM
